Assays:
MCF7 = test: Anticancer activity against human MCF7 cells after 96 hrs by MTT assay; format: functional; conditions: MCF7, 96 h
How it was run: (§1)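 Human breast cancer lines: MCF-7 (wild type) and MDA-MB-436 (naturally carrying BRCA1 mutations, BRCA1-deficient). Cytotoxicity reported as CC50 in μM.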

[1] = target: Poly [ADP-ribose] polymerase 1 (Homo sapiens, UniProt P09874); test: Inhibition of PARP1 (unknown origin)
[2] = Anticancer activity against human BRCA1-deficient MDA-MB-436 cells after 96 hrs by MTT assay; format: functional; conditions: MDA-MB-436, 96 h; how it was run: as §1

Chain of Poly [ADP-ribose] polymerase 1 (P09874 whole entry): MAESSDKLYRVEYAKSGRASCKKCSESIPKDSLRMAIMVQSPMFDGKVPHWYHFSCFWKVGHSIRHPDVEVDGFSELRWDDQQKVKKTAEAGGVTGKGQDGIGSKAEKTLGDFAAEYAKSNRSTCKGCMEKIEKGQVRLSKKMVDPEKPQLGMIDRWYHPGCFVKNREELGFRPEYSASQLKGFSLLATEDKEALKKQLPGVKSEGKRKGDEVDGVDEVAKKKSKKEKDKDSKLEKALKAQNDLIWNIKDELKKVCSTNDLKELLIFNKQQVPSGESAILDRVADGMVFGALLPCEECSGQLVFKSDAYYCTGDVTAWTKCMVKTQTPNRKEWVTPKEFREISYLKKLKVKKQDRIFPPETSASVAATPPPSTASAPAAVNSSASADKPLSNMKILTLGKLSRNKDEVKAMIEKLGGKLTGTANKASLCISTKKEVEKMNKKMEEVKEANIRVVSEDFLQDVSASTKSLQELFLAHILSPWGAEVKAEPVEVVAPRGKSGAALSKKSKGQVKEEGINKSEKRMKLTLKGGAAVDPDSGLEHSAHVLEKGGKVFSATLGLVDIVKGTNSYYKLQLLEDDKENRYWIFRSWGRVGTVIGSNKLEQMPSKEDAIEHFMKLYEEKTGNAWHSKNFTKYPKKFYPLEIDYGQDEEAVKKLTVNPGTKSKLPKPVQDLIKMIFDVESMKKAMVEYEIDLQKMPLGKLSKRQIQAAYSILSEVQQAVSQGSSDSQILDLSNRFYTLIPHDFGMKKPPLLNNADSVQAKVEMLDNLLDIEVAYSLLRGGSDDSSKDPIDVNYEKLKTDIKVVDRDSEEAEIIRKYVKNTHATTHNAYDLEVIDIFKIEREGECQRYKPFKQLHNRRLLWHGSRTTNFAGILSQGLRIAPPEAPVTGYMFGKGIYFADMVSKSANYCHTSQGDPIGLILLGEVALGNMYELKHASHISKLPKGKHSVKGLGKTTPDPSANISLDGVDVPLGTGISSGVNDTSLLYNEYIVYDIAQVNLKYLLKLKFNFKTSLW

IC50 [1]	SMILES	CC50 (MCF7)	CC50 [2]
0.0035 µM	CCCNCc1ccc(-c2[nH]c3cc(F)cc4c3c2C(=O)NNC4=O)cc1	25.9 µM	5.45 µM
0.00242 µM	CCCCNCc1ccc(-c2[nH]c3cc(F)cc4c3c2C(=O)NNC4=O)cc1		114 µM
0.25 µM	CCCCNCc1ccc(-c2[nH]c3cccc4c3c2C(=O)NNC4=O)cc1	18 µM	18.9 µM
2.7 µM	CNCc1ccc(-c2[nH]c3cccc4c3c2C(=O)NNC4=O)cc1	83.1 µM	11.3 µM
11.3 µM	CC(C)NCc1ccc(-c2[nH]c3cccc4c3c2C(=O)NNC4=O)cc1	40.7 µM	55.7 µM
0.0354 µM	CCCCNCc1ccc(-c2cc3c4c(c[nH]c4c2)C(=O)NNC3=O)cc1	237 µM	68.8 µM

Second part, the compound before the results:

SMILES	IC50 [1]	CC50 (MCF7)	CC50 [2]
CNCc1ccc(-c2[nH]c3cc(F)cc4c3c2C(=O)NNC4=O)cc1	0.00664 µM	65.3 µM	56.2 µM
CCCNCc1ccc(-c2cc3c4c(c[nH]c4c2)C(=O)NNC3=O)cc1	0.138 µM	5560 µM	112 µM
CNCc1ccc(-c2cc3c4c(c[nH]c4c2)C(=O)NNC3=O)cc1		1240 µM	
CC(C)NCc1ccc(-c2cc3c4c(c[nH]c4c2)C(=O)NNC3=O)cc1	0.465 µM	1920 µM	105 µM
CNCc1ccc(-c2[nH]c3cc(F)cc4c3c2CCNC4=O)cc1 [RUCAPARIB]		19.5 µM	3 µM
CCCNCc1ccc(-c2[nH]c3cccc4c3c2C(=O)NNC4=O)cc1		101 µM	
